# Measured values: article PMC5084670 (Cancer Science, 2016)
# Marks after values point to notes of the source that are not given here.
# Assay: Phase I dose-escalation study: safety, adverse events
# Assay type: in vivo, human
# Summary of the method: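 Oral test compound was given once daily in 28-day cycles after a 7-day single-dose run-in, in Japanese and Hong Kong/Taiwan groups escalated separately. Toxicity was graded by CTCAE v3.0 using laboratory tests, physical examination, vital signs, weight and periodic ECG. DLTs were grade 3–4 events over the run-in plus cycle 1. MTD was set by an adaptive Bayesian logistic regression model with overdose control.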
# [1] = group 1, 400 mg q.d. (n = 12), All grades
# [2] = group 1, 400 mg q.d. (n = 12), Grade 3
# [3] = group 1, 400 mg q.d. (n = 12), Grade 4
# [4] = group 1, 600 mg q.d. (n = 9), All grades
# [5] = group 1, 600 mg q.d. (n = 9), Grade 3
structure (smiles),measurement,setting,value
Cc1c(C(=O)Nc2ccc(N3C[C@@H](C)O[C@@H](C)C3)nc2)cccc1-c1ccc(OC(F)(F)F)cc1 [Sonidegib],Maximum CK level,a patient receiving 600 mg,40 400 IU/L
same,Myoglobin level at maximum CK level,a patient receiving 600 mg,5320 ng/mL
same,Deaths,both groups,no deaths were reported
same,Recommended dose (RD),"both groups, East Asian patients",400 mg q.d.
same,Changes in electrocardiogram parameters,during the course of treatment,No clinically significant changes
same,Recommended dose (RD),group 1 (Japanese),400 mg q.d.
same,Grade 3 /4 Creatine kinase elevation during all study period,"group 1 (Japanese), 400 mg qd, N = 12",2 (17) ^† n (%)
same,Grade 3 /4 Creatine kinase elevation during all study period,"group 1 (Japanese), 600 mg qd, N = 9",5 (56) ^† n (%)
same,Grade 3 /4 Creatine kinase elevation during all study period,"group 1 (Japanese), All patients, N = 21",7 (33) n (%)
same,DLT in cycle 1 (creatine kinase elevation),"group 1, 400 mg",single DLT
same,Alopecia (drug-related adverse event),[1],2 (17) n (%)
same,Blood creatine kinase increased (drug-related adverse event),[1],2 (17) n (%)
same,Decreased level of consciousness (drug-related adverse event),[1],0 (0) n (%)
same,Dysgeusia (drug-related adverse event),[1],1 (8) n (%)
same,Fatigue (drug-related adverse event),[1],2 (17) n (%)
same,Hepatic function abnormal (drug-related adverse event),[1],2 (17) n (%)
same,Hyperglycemia (drug-related adverse event),[1],0 (0) n (%)
same,Lymphopenia (drug-related adverse event),[1],0 (0) n (%)
same,Muscle spasms (drug-related adverse event),[1],1 (8) n (%)
same,Muscle weakness (drug-related adverse event),[1],0 (0) n (%)
same,Myalgia (drug-related adverse event),[1],2 (17) n (%)
same,Myoglobin blood increased (drug-related adverse event),[1],0 (0) n (%)
same,Nausea (drug-related adverse event),[1],1 (8) n (%)
same,Rhabdomyolysis (drug-related adverse event),[1],1 (8) n (%)
same,Alopecia (drug-related adverse event),[2],0 (0) n (%)
same,Blood creatine kinase increased (drug-related adverse event),[2],1 (8) n (%)
same,Decreased level of consciousness (drug-related adverse event),[2],0 (0) n (%)
same,Dysgeusia (drug-related adverse event),[2],0 (0) n (%)
same,Fatigue (drug-related adverse event),[2],0 (0) n (%)
same,Hepatic function abnormal (drug-related adverse event),[2],1 (8) n (%)
same,Hyperglycemia (drug-related adverse event),[2],0 (0) n (%)
same,Lymphopenia (drug-related adverse event),[2],0 (0) n (%)
same,Muscle spasms (drug-related adverse event),[2],0 (0) n (%)
same,Muscle weakness (drug-related adverse event),[2],0 (0) n (%)
same,Myalgia (drug-related adverse event),[2],0 (0) n (%)
same,Myoglobin blood increased (drug-related adverse event),[2],0 (0) n (%)
same,Nausea (drug-related adverse event),[2],0 (0) n (%)
same,Rhabdomyolysis (drug-related adverse event),[2],0 (0) n (%)
same,Alopecia (drug-related adverse event),[3],0 (0) n (%)
same,Blood creatine kinase increased (drug-related adverse event),[3],0 (0) n (%)
same,Decreased level of consciousness (drug-related adverse event),[3],0 (0) n (%)
same,Dysgeusia (drug-related adverse event),[3],0 (0) n (%)
same,Fatigue (drug-related adverse event),[3],0 (0) n (%)
same,Hepatic function abnormal (drug-related adverse event),[3],0 (0) n (%)
same,Hyperglycemia (drug-related adverse event),[3],0 (0) n (%)
same,Lymphopenia (drug-related adverse event),[3],0 (0) n (%)
same,Muscle spasms (drug-related adverse event),[3],0 (0) n (%)
same,Muscle weakness (drug-related adverse event),[3],0 (0) n (%)
same,Myalgia (drug-related adverse event),[3],0 (0) n (%)
same,Myoglobin blood increased (drug-related adverse event),[3],0 (0) n (%)
same,Nausea (drug-related adverse event),[3],0 (0) n (%)
same,Rhabdomyolysis (drug-related adverse event),[3],1 (8) n (%)
same,Additional patients with grade 3 or 4 CK elevation after cycle 1,"group 1, 600 mg",four
same,DLT in cycle 1 (creatine kinase elevation),"group 1, 600 mg",single DLT
same,Alopecia (drug-related adverse event),[4],2 (22) n (%)
same,Blood creatine kinase increased (drug-related adverse event),[4],5 (56) n (%)
same,Decreased level of consciousness (drug-related adverse event),[4],1 (11) n (%)
same,Dysgeusia (drug-related adverse event),[4],2 (22) n (%)
same,Fatigue (drug-related adverse event),[4],2 (22) n (%)
same,Hepatic function abnormal (drug-related adverse event),[4],3 (33) n (%)
same,Hyperglycemia (drug-related adverse event),[4],1 (11) n (%)
same,Lymphopenia (drug-related adverse event),[4],1 (11) n (%)
same,Muscle spasms (drug-related adverse event),[4],1 (11) n (%)
same,Muscle weakness (drug-related adverse event),[4],1 (11) n (%)
same,Myalgia (drug-related adverse event),[4],4 (44) n (%)
same,Myoglobin blood increased (drug-related adverse event),[4],1 (11) n (%)
same,Nausea (drug-related adverse event),[4],2 (22) n (%)
same,Rhabdomyolysis (drug-related adverse event),[4],1 (11) n (%)
same,Alopecia (drug-related adverse event),[5],0 (0) n (%)
same,Blood creatine kinase increased (drug-related adverse event),[5],2 (22) n (%)
same,Decreased level of consciousness (drug-related adverse event),[5],0 (0) n (%)
same,Dysgeusia (drug-related adverse event),[5],0 (0) n (%)
same,Fatigue (drug-related adverse event),[5],0 (0) n (%)
same,Hepatic function abnormal (drug-related adverse event),[5],1 (11) n (%)
same,Hyperglycemia (drug-related adverse event),[5],1 (11) n (%)
